Active and inactive are the calls of the source. The rule behind the calls is not given here.
How the values were obtained:
[1] = tested on: MCF7; assay: Cell cycle arrest in human MCF7 cells assessed as accumulation at G2/M phase after 48 hrs by propidium iodide staining based flow cytometry; assay type: functional
[2] = tested on: Bel-7402; assay: Antiproliferative activity against human Bel7402 cells after 72 hrs by MTT assay; assay type: functional, cell-based; conditions: Bel-7402, 72 h
Summary of the method: (§1)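 Cells pre-incubated 24 h at 37 °C, 5% CO2 in 96-well plates, then exposed to a range of compound concentrations (DMSO ≤0.25%) for 72 h. Viable cells read by MTT colour at 570 nm. Performed in quadruplicate, repeated three times. IC50 reported as means ± SD, n = 3.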

[3] = tested on: K562; assay: Antiproliferative activity against human K562 cells after 72 hrs by MTT assay; assay type: functional, cell-based; conditions: K562, 72 h; summary of the method: as §1
[4] = species on record: Homo sapiens; assay: Antiproliferative activity against human KB/CP4 cells after 48 hrs by MTT assay; assay type: functional, cell-based
[5] = tested on: KB 3-1; assay: Antiproliferative activity against human KB-3-1 cells after 48 hrs by MTT assay; assay type: functional, cell-based
[6] = tested on: MCF7; assay: Cell cycle arrest in human MCF7 cells assessed as accumulation at G2/M phase at 0.25 uM after 48 hrs by propidium iodide staining based flow cytometry (reference value: 12.72%); assay type: functional
[7] = tested on: MCF7; assay: Cell cycle arrest in human MCF7 cells assessed as accumulation at S phase at 0.25 uM after 48 hrs by propidium iodide staining based flow cytometry (reference value: 17.01%); assay type: functional
[8] = tested on: MCF7; assay: Cell cycle arrest in human MCF7 cells assessed as accumulation at G1 phase at 0.50 uM after 48 hrs by propidium iodide staining based flow cytometry (reference value: 70.27%); assay type: functional
[9] = tested on: MCF7; assay: Cell cycle arrest in human MCF7 cells assessed as accumulation at S phase at 2 uM after 48 hrs by propidium iodide staining based flow cytometry (reference value: 17.01%); assay type: functional
[10] = tested on: MCF7; assay: Cytotoxicity against human MCF7 cells assessed as decrease in cell viability after 24 hrs by LDH release assay; assay type: functional, cell-based
Summary of the method: (§2)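 MCF-7 and Bel-7402 cells seeded at ~5 × 10^3 per well for 24 h, then exposed to compounds. LDH released into the medium measured with CytoTox-ONE reagent (10 min, ambient temperature) followed by stop solution. Fluorescence read at ex 560/em 590 nm.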

[11] = tested on: Bel-7402; assay: Cytotoxicity against human Bel7402 cells assessed as decrease in cell viability after 24 hrs by LDH release assay; assay type: functional, cell-based; summary of the method: as §2
[12] = tested on: MCF7; assay: Induction of apoptosis in human MCF7 cells assessed as viable cells at 0.50 uM after 24 hrs by Annexin-V FITC/propidium iodide staining based flow cytometry (reference value: 97.5%); assay type: functional; conditions: MCF7, 24 h, read-out: Activity
[13] = tested on: MCF7; assay: Induction of apoptosis in human MCF7 cells assessed as late apoptotic cells at 0.50 uM after 24 hrs by Annexin-V FITC/propidium iodide staining based flow cytometry (reference value: 0.290%); assay type: functional
[14] = tested on: MCF7; assay: Induction of apoptosis in human MCF7 cells assessed as viable cells at 1 uM after 24 hrs by Annexin-V FITC/propidium iodide staining based flow cytometry (reference value: 97.5%); assay type: functional; conditions: MCF7, 24 h, read-out: Activity
[15] = tested on: MCF7; assay: Induction of apoptosis in human MCF7 cells assessed as early apoptotic cells at 1 uM after 24 hrs by Annexin-V FITC/propidium iodide staining based flow cytometry (reference value: 1.60%); assay type: functional
[16] = tested on: MCF7; assay: Induction of apoptosis in human MCF7 cells assessed as necrotic cells at 2 uM after 24 hrs by Annexin-V FITC/propidium iodide staining based flow cytometry (reference value: 0.610%); assay type: functional
[17] = tested on: MCF7; assay: Induction of apoptosis in human MCF7 cells assessed as increase in caspase 3 expression level after 48 hrs by Western blot analysis; assay type: functional, cell-based
[18] = tested on: MCF7; assay: Induction of apoptosis in human MCF7 cells assessed as decrease in Bcl2 expression level after 48 hrs by Western blot analysis; assay type: functional, cell-based
Summary of the method: (§3)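 MCF-7 cells treated 48 h with 0, 0.5, 1.0, 2.0 or 4.0 μM, then lysed on ice. 20 μg protein per lane run on 8–12% SDS-PAGE and transferred to PVDF. Probed overnight at 4 °C for caspase-3, pro-caspase-3, Bax, Bcl-2, p-ERK and p53, with fluorescent secondary antibodies. Densities normalised to β-actin; three independent experiments.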

[19] = tested on: MCF7; assay: Induction of apoptosis in human MCF7 cells assessed as decrease in p53 expression level after 48 hrs by Western blot analysis; assay type: functional, cell-based; summary of the method: as §3

C=C1C(=O)[C@@]23C(=O)OC[C@]4(C=CCC(C)(C)[C@H]4C=O)[C@@H]2CC[C@@H]1[C@H]3OC(=O)c1ccc(F)cc1
Activity [1]: Dose-dependent effect
IC50 [2]: 1800 nM
IC50 [3]: 690 nM
Activity [4]: Active
Activity [5]: Active
Activity [6]: 14.06%
Activity [7]: 18.3%
Activity [8]: 64.82%
Activity [9]: 17.71%
Activity [10]: inactive
Activity [11]: inactive
viability at 0.5 µM [12]: 81.7%
Activity [13]: 7.68%
viability at 1 µM [14]: 72%
Activity [15]: 10.2%
Activity [16]: 2.74%
Activity [17]: Dose-dependent effect
Activity [18]: Dose-dependent effect
Activity [19]: Dose-dependent effect

From ChEMBL document CHEMBL4130438, “6,7-Seco-ent-Kauranoids Derived from Oridonin as Potential Anticancer Agents” (J Nat Prod, 2017)
